Each structure is given as a SMILES string.

This is an account of results in ChEMBL document CHEMBL1158044, “Bioactive depsides and anthocyanins from jaboticaba (Myrciaria cauliflora)” (J Nat Prod, 2006).

Series [1] in a line: Antiradical activity assessed as DPPH radical scavenging activity. The format is physicochemical. In short, it runs like this: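 DPPH radical scavenging done per an earlier method with 400 µM DPPH. Tested on extracts, fractions and pure compounds, with gallic acid as positive control. IC50 reported.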
Series [2] is described as follows: Inhibition of IL8 production in human SAE cells at 100 uM. It is filed as functional. Details: Activity: scale not given: the % may be the effect or the level left. Put shortly:
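Confluent human small airway epithelial cells (passages 4-8, 5% CO2, 37 °C) given compound at 100 µM without smoke extract. IL-8 in supernatant measured by ELISA after 24 h. Significance by two-sided Student's t-test at the 5% level.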

The nature of series [3]: Inhibition of IL8 production in cigarette smoke extract treated human SAE cells at 100 uM. It is filed as functional. Also noted: scale not given: the % may be the effect or the level left. In short, it runs like this: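 Primary human small airway epithelial cells, confluent, passages 4-8, kept in 5% CO2 at 37 °C. CSE made by drawing smoke of one unfiltered 2R1 reference cigarette through 25 mL DPBS, set to pH 7.4, filtered and diluted to 5% in growth medium. Compound (100 µM) added 30 min before 5% CSE. After 24 h, supernatant IL-8 read by ELISA. Two-sided Student's t-test, 5% level.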

A short description of series [4]: Cytotoxicity against human HCT 116 cells after 72 hrs. It is filed as functional, cell-based. Conditions: HCT-116, 72 h. In short, it runs like this:
(§1)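 Colon cancer cells (10 000) seeded in DMEM with 10% FBS. After 24 h, treated with 1, 5, 10, 30, 50 and 70 µM compound for 72 h in DMEM with 1% FBS. Cells washed with PBS, trypsinized and counted on a Coulter Counter. IC50 derived. EGCG and Polyphenon E served as positive controls.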

For series [5], the system named is HT-29. In words: Cytotoxicity against human HT-29 cells after 72 hrs. The format is functional, cell-based. Conditions: HT-29, 72 h. Put shortly:
as §1

Series [6] concerns SW480. The series is described as follows: Cytotoxicity against human SW480 cells after 72 hrs. It is filed as functional, cell-based. As to conditions: SW480, 72 h. Put shortly:
as §1

`O=C(O)Cc1c(O)cc(O)cc1OC(=O)c1ccc(O)c(O)c1`: the IC50 (in general, the concentration that gives 50% inhibition) in series [1] stood at 61.8 µM; in series [4], 30 µM. The Activity in series [2] was 74.9%; in series [3], 70.3%.
`OC[C@H]1O[C@@H](Oc2cc3c(O)cc(O)cc3[o+]c2-c2ccc(O)c(O)c2)[C@H](O)[C@@H](O)[C@@H]1O` [KUROMANIN]: the Activity in series [2] was 65.3%; in series [3], 36.4%. Further, the IC50 in series [5], in series [4] and in series [6] was 100 µM each time.
`COC(=O)Cc1c(O)cc(O)cc1OC(=O)c1ccc(O)c(O)c1` [JABOTICABIN]: the figures for the IC50 in series [1] and in series [5] were 51.4 µM and 65 µM, respectively. Also, testing at 100 µM in series [2] (Homo sapiens, SAE) gave an inhibition of 81.3%. The Activity in series [3] is recorded as 47.3%.
Turning to `OC[C@H]1O[C@@H](Oc2cc3c(O)cc(O)cc3[o+]c2-c2cc(O)c(O)c(O)c2)[C@H](O)[C@@H](O)[C@@H]1O`, in series [3], the Activity is 96%. Further, the IC50 in series [4] was found to be 12 µM; in series [6], 20 µM.
